Source: ChEMBL document CHEMBL3797186, “Single Residue Substitutions That Confer Voltage-Gated Sodium Ion Channel Subtype Selectivity in the NaV1.7 Inhibitory Peptide GpTx-1” (J Med Chem, 2016)
Positions of bridges follow the written chain, without caps; N, C: chain ends. Residues, ends and D or L forms follow the SMILES beside them.

How the values were obtained:
[1] = molecular target: Sodium channel protein type 5 subunit alpha (Homo sapiens, UniProt Q14524); assay: Inhibition of human Nav1.5 expressed in HEK293 cells assessed as inward peak current by ion-works quattro patch clamp electrophysiology method; format: cell-based
Method in brief: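 Stable HEK293 line expressing human NaV1.5, recorded by population patch clamp on the IonWorks Quattro.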

[2] = molecular target: Sodium channel protein type 9 subunit alpha (Homo sapiens, UniProt Q15858); assay: Inhibition of human Nav1.7 expressed in HEK293 cells assessed as inward peak current by ion-works quattro patch clamp electrophysiology method; format: cell-based
Sequence of Sodium channel protein type 9 subunit alpha (Q15858 whole entry): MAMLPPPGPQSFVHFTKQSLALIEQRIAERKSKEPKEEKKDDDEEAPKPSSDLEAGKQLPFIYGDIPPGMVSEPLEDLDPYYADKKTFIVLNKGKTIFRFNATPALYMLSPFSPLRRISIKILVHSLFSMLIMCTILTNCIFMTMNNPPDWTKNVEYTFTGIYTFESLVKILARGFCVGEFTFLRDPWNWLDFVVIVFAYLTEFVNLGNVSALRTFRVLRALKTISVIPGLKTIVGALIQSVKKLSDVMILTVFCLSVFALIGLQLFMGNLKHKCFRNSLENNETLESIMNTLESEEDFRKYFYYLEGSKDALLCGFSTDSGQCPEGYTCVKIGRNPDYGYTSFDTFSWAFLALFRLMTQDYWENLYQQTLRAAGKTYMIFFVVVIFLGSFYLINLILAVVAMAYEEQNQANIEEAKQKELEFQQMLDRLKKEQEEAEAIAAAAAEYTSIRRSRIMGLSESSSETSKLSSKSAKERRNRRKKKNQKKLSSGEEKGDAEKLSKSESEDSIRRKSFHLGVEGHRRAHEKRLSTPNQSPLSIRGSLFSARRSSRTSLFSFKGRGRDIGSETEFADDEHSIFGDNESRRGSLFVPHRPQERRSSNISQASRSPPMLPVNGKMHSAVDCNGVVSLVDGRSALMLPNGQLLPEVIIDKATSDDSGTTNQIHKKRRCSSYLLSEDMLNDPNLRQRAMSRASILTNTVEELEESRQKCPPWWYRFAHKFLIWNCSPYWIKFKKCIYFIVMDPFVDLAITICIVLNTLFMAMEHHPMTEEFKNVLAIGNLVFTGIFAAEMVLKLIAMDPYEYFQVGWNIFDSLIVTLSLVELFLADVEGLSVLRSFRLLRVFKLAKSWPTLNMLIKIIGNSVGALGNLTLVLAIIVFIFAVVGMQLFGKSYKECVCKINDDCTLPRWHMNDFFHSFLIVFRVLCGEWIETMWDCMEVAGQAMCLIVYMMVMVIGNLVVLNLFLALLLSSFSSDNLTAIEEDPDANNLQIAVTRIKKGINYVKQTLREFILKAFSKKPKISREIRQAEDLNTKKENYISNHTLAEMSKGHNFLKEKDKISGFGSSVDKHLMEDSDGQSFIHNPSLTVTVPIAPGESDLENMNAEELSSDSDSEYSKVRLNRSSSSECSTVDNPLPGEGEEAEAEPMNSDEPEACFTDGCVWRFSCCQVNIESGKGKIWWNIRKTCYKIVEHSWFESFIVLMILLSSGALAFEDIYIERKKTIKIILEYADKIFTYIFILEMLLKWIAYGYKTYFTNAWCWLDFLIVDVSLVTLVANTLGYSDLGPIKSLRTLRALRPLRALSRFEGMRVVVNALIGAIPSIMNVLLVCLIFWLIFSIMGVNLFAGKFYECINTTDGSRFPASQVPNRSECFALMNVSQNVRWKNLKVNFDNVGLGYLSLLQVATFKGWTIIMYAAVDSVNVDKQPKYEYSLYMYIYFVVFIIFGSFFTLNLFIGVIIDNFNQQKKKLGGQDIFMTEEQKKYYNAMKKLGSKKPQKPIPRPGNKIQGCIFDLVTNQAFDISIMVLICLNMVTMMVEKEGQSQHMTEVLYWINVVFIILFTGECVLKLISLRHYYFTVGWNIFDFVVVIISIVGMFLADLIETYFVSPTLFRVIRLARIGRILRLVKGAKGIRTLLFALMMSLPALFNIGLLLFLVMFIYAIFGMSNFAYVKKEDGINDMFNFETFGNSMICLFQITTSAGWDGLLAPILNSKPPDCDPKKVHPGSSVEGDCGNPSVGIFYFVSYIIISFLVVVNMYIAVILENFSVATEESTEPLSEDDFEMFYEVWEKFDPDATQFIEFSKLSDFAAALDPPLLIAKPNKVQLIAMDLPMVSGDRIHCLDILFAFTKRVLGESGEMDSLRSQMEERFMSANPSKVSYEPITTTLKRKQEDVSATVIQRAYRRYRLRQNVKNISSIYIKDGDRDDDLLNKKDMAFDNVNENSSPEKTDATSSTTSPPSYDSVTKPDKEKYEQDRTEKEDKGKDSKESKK

Sequence of Sodium channel protein type 5 subunit alpha (Q14524 whole entry): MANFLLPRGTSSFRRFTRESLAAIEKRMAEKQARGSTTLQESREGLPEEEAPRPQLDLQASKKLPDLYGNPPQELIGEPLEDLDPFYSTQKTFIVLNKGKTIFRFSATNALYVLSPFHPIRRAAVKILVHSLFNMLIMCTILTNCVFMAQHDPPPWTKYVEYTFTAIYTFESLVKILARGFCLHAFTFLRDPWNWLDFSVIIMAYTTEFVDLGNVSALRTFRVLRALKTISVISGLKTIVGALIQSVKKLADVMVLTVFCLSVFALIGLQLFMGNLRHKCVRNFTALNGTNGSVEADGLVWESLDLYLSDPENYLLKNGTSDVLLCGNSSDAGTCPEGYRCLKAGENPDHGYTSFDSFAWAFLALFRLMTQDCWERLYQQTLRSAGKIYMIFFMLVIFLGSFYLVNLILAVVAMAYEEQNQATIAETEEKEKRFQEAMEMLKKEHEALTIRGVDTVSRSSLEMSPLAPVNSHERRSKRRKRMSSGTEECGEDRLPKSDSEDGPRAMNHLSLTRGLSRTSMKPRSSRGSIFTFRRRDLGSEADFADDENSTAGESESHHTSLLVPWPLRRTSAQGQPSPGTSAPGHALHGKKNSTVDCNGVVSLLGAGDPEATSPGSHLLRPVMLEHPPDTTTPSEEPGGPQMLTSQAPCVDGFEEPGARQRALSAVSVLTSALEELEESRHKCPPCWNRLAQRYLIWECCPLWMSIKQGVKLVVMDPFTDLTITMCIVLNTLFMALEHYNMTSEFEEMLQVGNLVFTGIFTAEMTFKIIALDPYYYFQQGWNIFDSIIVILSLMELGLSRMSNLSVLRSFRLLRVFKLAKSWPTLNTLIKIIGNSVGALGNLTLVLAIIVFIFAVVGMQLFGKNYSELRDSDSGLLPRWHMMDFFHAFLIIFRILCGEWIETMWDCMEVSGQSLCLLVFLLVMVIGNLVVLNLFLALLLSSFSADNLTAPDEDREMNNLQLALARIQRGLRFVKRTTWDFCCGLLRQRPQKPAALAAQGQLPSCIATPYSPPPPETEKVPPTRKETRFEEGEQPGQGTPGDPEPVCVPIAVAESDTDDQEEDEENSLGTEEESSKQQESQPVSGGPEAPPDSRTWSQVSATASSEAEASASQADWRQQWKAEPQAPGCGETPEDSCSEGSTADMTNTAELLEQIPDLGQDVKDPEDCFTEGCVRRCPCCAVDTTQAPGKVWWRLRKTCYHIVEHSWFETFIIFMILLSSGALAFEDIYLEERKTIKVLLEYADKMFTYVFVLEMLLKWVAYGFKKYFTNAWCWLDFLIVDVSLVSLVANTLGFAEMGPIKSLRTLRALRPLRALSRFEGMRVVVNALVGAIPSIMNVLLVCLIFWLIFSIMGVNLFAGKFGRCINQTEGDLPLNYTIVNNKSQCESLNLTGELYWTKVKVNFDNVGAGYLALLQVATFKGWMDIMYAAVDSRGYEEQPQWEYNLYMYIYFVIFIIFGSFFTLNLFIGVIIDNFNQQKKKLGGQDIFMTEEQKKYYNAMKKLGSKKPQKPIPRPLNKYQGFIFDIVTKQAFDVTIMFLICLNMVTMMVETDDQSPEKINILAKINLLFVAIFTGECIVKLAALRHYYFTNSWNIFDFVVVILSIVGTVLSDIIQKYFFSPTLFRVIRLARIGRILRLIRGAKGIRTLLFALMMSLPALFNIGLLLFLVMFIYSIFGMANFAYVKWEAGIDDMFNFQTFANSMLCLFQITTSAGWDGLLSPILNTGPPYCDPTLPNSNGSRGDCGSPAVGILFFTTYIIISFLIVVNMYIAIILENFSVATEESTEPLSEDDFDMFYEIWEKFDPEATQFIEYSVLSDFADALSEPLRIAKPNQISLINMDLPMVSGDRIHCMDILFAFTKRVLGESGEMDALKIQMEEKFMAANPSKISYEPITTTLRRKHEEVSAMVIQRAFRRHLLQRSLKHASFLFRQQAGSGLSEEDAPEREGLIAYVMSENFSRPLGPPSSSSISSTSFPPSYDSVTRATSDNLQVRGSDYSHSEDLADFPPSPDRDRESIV

Compound | IC50 [1] [nM] | IC50 [2] [nM]
CC[C@@H](C)[C@H]1NC(=O)[C@H]2CSSC[C@@H]3NC(=O)[C@@H](C(C)C)NC(=O)[C@H](CC(C)C)NC(=O)[C@@H](CC(N)=O)NC(=O)[C@@H]4CCCN4C(=O)[C@H](CCCNC(=N)N)NC(=O)[C@H](CSSC[C@H](NC(=O)[C@@H](CC(=O)O)NC(=O)[C@@H](C)N)C(=O)N[C@@H](CC(C)C)C(=O)NCC(=O)N[C@@H](Cc4ccccc4)C(=O)N[C@H](CCSC)C(=O)N[C@@H](CCCNC(=N)N)C(=O)N[C@@H](CCCCN)C(=O)N2)NC(=O)[C@@H](CSSC[C@@H](C(=O)N[C@@H](CCCCN)C(=O)N[C@@H](Cc2ccc(O)cc2)C(=O)N[C@H](C(=O)N[C@@H](Cc2ccccc2)C(N)=O)C(C)C)NC(=O)[C@@H](Cc2c[nH]c4ccccc24)NC(=O)[C@H](CCCCN)NC(=O)[C@H](Cc2cnc[nH]2)NC(=O)[C@@H]([C@H](C)O)NC(=O)[C@@H](CCCNC(=N)N)NC(=O)[C@H](CO)NC3=O)NC(=O)[C@@H](CCCCN)NC(=O)[C@H](CC(=O)O)NC(=O)[C@@H](CC(N)=O)NC(=O)[C@H](CC(=O)O)NC(=O)[C@@H]2CCCN2C1=O | > 5000 | 370
CC[C@H](C)[C@@H]1NC(=O)[C@H]2CSSC[C@H]3NC(=O)[C@H](C(C)C)NC(=O)[C@H](CC(C)C)NC(=O)[C@H](CC(N)=O)NC(=O)[C@@H]4CCCN4C(=O)[C@H](CCCNC(=N)N)NC(=O)[C@H](CSSC[C@H](NC(=O)[C@@H](N)CC(=O)O)C(=O)N[C@@H](CC(C)C)C(=O)NCC(=O)N[C@@H](Cc4ccccc4)C(=O)N[C@@H](CCSC)C(=O)N[C@@H](CCCNC(=N)N)C(=O)N[C@@H](CCCCN)C(=O)N2)NC(=O)[C@@H](CSSC[C@@H](C(=O)N[C@@H](CCCCN)C(=O)N[C@@H](Cc2ccc(O)cc2)C(=O)N[C@H](C(=O)N[C@@H](Cc2ccccc2)C(N)=O)C(C)C)NC(=O)[C@H](Cc2c[nH]c4ccccc24)NC(=O)[C@H](CCCCN)NC(=O)[C@H](C)NC(=O)[C@H]([C@@H](C)O)NC(=O)[C@H](CCCNC(=N)N)NC(=O)[C@H](CO)NC3=O)NC(=O)[C@H](CCCCN)NC(=O)[C@H](CC(=O)O)NC(=O)[C@H](CC(N)=O)NC(=O)[C@H](CC(=O)O)NC(=O)[C@@H]2CCCN2C1=O | > 5000 | 970
CC[C@H](C)[C@@H]1NC(=O)[C@@H]2CSSC[C@@H]3NC(=O)[C@H](C(C)C)NC(=O)[C@H](CC(C)C)NC(=O)[C@H](CC(N)=O)NC(=O)[C@@H]4CCCN4C(=O)[C@H](CCCNC(=N)N)NC(=O)[C@H](CSSC[C@H](NC(=O)[C@@H](N)CC(=O)O)C(=O)N[C@@H](CC(C)C)C(=O)NCC(=O)N[C@@H](Cc4ccccc4)C(=O)N[C@@H](CCSC)C(=O)N[C@@H](CCCNC(=N)N)C(=O)N[C@@H](CCCCN)C(=O)N2)NC(=O)[C@H](CSSC[C@@H](C(=O)N[C@@H](CCCCN)C(=O)N[C@@H](Cc2ccc(O)cc2)C(=O)N[C@H](C(=O)N[C@@H](Cc2c[nH]c4ccccc24)C(N)=O)C(C)C)NC(=O)[C@H](Cc2c[nH]c4ccccc24)NC(=O)[C@H](CCCCN)NC(=O)[C@H](Cc2c[nH]cn2)NC(=O)[C@H]([C@@H](C)O)NC(=O)[C@H](CCCNC(=N)N)NC(=O)[C@H](CO)NC3=O)NC(=O)[C@H](CCCCN)NC(=O)[C@H](CC(=O)O)NC(=O)[C@H](CC(N)=O)NC(=O)[C@H](CC(=O)O)NC(=O)[C@@H]2CCCN2C1=O (H-DCLGFMRKCIPDNDKCCRPNLVCSRTHKWCKYVW-NH2; disulfide 2-17, 9-23, 16-30) | > 5000 | 270
CC[C@H](C)[C@@H]1NC(=O)[C@@H]2CSSC[C@@H]3NC(=O)[C@H](C(C)C)NC(=O)[C@H](CC(C)C)NC(=O)[C@H](CC(N)=O)NC(=O)[C@@H]4CCCN4C(=O)[C@H](CCCNC(=N)N)NC(=O)[C@H](CSSC[C@H](NC(=O)[C@@H](N)CC(=O)O)C(=O)N[C@@H](CC(C)C)C(=O)NCC(=O)N[C@@H](Cc4ccccc4)C(=O)N[C@@H](CCSC)C(=O)N[C@@H](CCCNC(=N)N)C(=O)N[C@@H](CCCCN)C(=O)N2)NC(=O)[C@H](CSSC[C@@H](C(=O)N[C@@H](CCCCN)C(=O)N[C@@H](Cc2ccc(O)cc2)C(=O)N[C@H](C(=O)N[C@@H](Cc2ccccc2)C(N)=O)C(C)C)NC(=O)[C@H](Cc2c[nH]c4ccccc24)NC(=O)[C@H](CCCCN)NC(=O)[C@H](Cc2cnc[nH]2)NC(=O)[C@H]([C@@H](C)O)NC(=O)[C@H](CCCNC(=N)N)NC(=O)[C@H](CO)NC3=O)NC(=O)[C@H](CCCCN)NC(=O)[C@H](CC(=O)O)NC(=O)[C@H](CC(N)=O)NC(=O)[C@H](Cc2c[nH]c3ccccc23)NC(=O)[C@@H]2CCCN2C1=O (H-DCLGFMRKCIPWNDKCCRPNLVCSRTHKWCKYVF-NH2; disulfide 2-17, 9-23, 16-30) | > 5000 | 60
CC[C@H](C)[C@@H]1NC(=O)[C@@H]2CSSC[C@@H]3NC(=O)[C@H](C(C)C)NC(=O)[C@H](CC(C)C)NC(=O)[C@H](CC(N)=O)NC(=O)[C@@H]4CCCN4C(=O)[C@H](CCCNC(=N)N)NC(=O)[C@H](CSSC[C@H](NC(=O)[C@@H](N)CC(=O)O)C(=O)N[C@@H](CC(C)C)C(=O)NCC(=O)N[C@@H](Cc4ccccc4)C(=O)N[C@@H](CCSC)C(=O)N[C@@H](CCCNC(=N)N)C(=O)N[C@@H](CCCCN)C(=O)N2)NC(=O)[C@H](CSSC[C@@H](C(=O)N[C@@H](CCCCN)C(=O)N[C@@H](Cc2ccc(O)cc2)C(=O)N[C@H](C(=O)N[C@@H](Cc2ccccc2)C(N)=O)C(C)C)NC(=O)[C@H](Cc2c[nH]c4ccccc24)NC(=O)[C@H](CCCNC(=N)N)NC(=O)[C@H](Cc2cnc[nH]2)NC(=O)[C@H]([C@@H](C)O)NC(=O)[C@H](CCCNC(=N)N)NC(=O)[C@H](CO)NC3=O)NC(=O)[C@H](CCCCN)NC(=O)[C@H](CC(=O)O)NC(=O)[C@H](CC(N)=O)NC(=O)[C@H](CC(=O)O)NC(=O)[C@@H]2CCCN2C1=O | > 5000 | 90
CC[C@@H](C)[C@H]1NC(=O)[C@H]2CSSC[C@@H]3NC(=O)[C@@H](C(C)C)NC(=O)[C@H](CC(C)C)NC(=O)[C@H](CC(N)=O)NC(=O)[C@@H]4CCCN4C(=O)[C@H](CCCNC(=N)N)NC(=O)[C@H](CSSC[C@@H](NC(=O)[C@@H](N)CC(=O)O)C(=O)N[C@H](C)C(=O)NCC(=O)N[C@@H](Cc4ccccc4)C(=O)N[C@H](CCSC)C(=O)N[C@@H](CCCNC(=N)N)C(=O)N[C@@H](CCCCN)C(=O)N2)NC(=O)[C@@H](CSSC[C@@H](C(=O)N[C@@H](CCCCN)C(=O)N[C@@H](Cc2ccc(O)cc2)C(=O)N[C@H](C(=O)N[C@@H](Cc2ccccc2)C(N)=O)C(C)C)NC(=O)[C@@H](Cc2c[nH]c4ccccc24)NC(=O)[C@H](CCCCN)NC(=O)[C@H](Cc2cnc[nH]2)NC(=O)[C@@H]([C@H](C)O)NC(=O)[C@@H](CCCNC(=N)N)NC(=O)[C@H](CO)NC3=O)NC(=O)[C@@H](CCCCN)NC(=O)[C@H](CC(=O)O)NC(=O)[C@@H](CC(N)=O)NC(=O)[C@H](CC(=O)O)NC(=O)[C@@H]2CCCN2C1=O | > 5000 | 430
CC[C@H](C)[C@@H]1NC(=O)[C@@H]2CSSC[C@@H]3NC(=O)[C@H](C(C)C)NC(=O)[C@H](CC(C)C)NC(=O)[C@H](Cc4c[nH]c5ccccc45)NC(=O)[C@@H]4CCCN4C(=O)[C@H](CCCNC(=N)N)NC(=O)[C@H](CSSC[C@H](NC(=O)[C@@H](N)CC(=O)O)C(=O)N[C@@H](CC(C)C)C(=O)NCC(=O)N[C@@H](Cc4ccccc4)C(=O)N[C@@H](CCSC)C(=O)N[C@@H](CCCNC(=N)N)C(=O)N[C@@H](CCCCN)C(=O)N2)NC(=O)[C@H](CSSC[C@@H](C(=O)N[C@@H](CCCCN)C(=O)N[C@@H](Cc2ccc(O)cc2)C(=O)N[C@H](C(=O)N[C@@H](Cc2ccccc2)C(N)=O)C(C)C)NC(=O)[C@H](Cc2c[nH]c4ccccc24)NC(=O)[C@H](CCCCN)NC(=O)[C@H](Cc2cnc[nH]2)NC(=O)[C@H]([C@@H](C)O)NC(=O)[C@H](CCCNC(=N)N)NC(=O)[C@H](CO)NC3=O)NC(=O)[C@H](CCCCN)NC(=O)[C@H](CC(=O)O)NC(=O)[C@H](CC(N)=O)NC(=O)[C@H](CC(=O)O)NC(=O)[C@@H]2CCCN2C1=O (H-DCLGFMRKCIPDNDKCCRPWLVCSRTHKWCKYVF-NH2; disulfide 2-17, 9-23, 16-30) | > 5000 | 70
CSCC[C@@H]1NC(=O)[C@H](Cc2ccccc2)NC(=O)CNC(=O)[C@H](CC(C)C)NC(=O)[C@@H](NC(=O)[C@@H](N)CC(=O)O)CSSC[C@@H]2NC(=O)[C@@H]3CSSC[C@@H](C(=O)N[C@@H](CCCCN)C(=O)N[C@@H](Cc4ccc(O)cc4)C(=O)N[C@H](C(=O)N[C@@H](Cc4ccccc4)C(N)=O)C(C)C)NC(=O)[C@H](Cc4c[nH]c5ccccc45)NC(=O)[C@H](CCCCN)NC(=O)[C@H](Cc4cnc[nH]4)NC(=O)[C@H]([C@@H](C)O)NC(=O)[C@H](CCCNC(=N)N)NC(=O)[C@H](CO)NC(=O)[C@H](CSSC[C@H](NC(=O)[C@H](CCCCN)NC(=O)[C@H](CCCNC(=N)N)NC1=O)C(=O)N[C@@H](CCCNC(=N)N)C(=O)N1CCC[C@H]1C(=O)N[C@@H](CC(=O)O)C(=O)N[C@@H](CC(N)=O)C(=O)N[C@@H](CC(=O)O)C(=O)N[C@@H](CCCCN)C(=O)N3)NC(=O)[C@H](C(C)C)NC(=O)[C@H](CC(C)C)NC(=O)[C@H](CC(N)=O)NC(=O)[C@@H]1CCCN1C(=O)[C@H](CCCNC(=N)N)NC2=O (H-DCLGFMRKCRPDNDKCCRPNLVCSRTHKWCKYVF-NH2; disulfide 2-17, 9-23, 16-30) | > 5000 | 170
